The source made the active and inactive calls. The rule behind the calls is not given here.
Columns and labels:
[1] = molecular target: 5-hydroxytryptamine receptor 6 (Homo sapiens, UniProt P50406); test: Displacement of [3H]-LSD from human 5-HT6 receptor incubated for 1 hr by microbeta counting method
How it was run: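 Human receptor membranes from homogenized cell pellets, centrifuged twice at 35 000 g with a 15 min 37°C incubation between spins. Buffer 50 mM Tris–HCl, 0.5 mM EDTA, 4 mM MgCl2. Radioligand 2 nM [3H]-LSD. Nonspecific binding defined with 10 μM methiothepine. Incubated 1 h at 37°C, ended by filtration. Triplicates at 7–8 concentrations (10⁻¹¹–10⁻⁴ M). Ki by Cheng-Prusoff, means of ≥2 experiments.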

[2] = Dissociation constant, pKa of the compound; format: physicochemical
[3] = molecular target: T1, 5-hydroxytryptamine receptor 1A (Homo sapiens, UniProt P08908); test: (§1) Displacement of [3H]-8-OH-DPAT from 5-HT1A receptor (unknown origin) incubated for 1 hr by microbeta counting method
T1 sequence (P08908 whole entry): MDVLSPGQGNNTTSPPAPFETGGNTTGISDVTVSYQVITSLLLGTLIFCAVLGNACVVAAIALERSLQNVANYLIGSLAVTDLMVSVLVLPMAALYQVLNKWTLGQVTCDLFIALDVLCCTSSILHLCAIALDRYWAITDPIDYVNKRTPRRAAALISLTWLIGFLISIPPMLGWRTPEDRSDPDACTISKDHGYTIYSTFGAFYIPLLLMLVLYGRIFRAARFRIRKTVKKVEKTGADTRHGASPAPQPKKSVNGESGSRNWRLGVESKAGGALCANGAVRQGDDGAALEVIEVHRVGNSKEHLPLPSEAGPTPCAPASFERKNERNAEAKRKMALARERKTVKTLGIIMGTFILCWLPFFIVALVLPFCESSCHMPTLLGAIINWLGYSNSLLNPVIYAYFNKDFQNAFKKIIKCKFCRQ
How it was run: (§2)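 Membranes prepared from cell pellets by homogenization and two 35 000 g spins with a 15 min 37°C step between them. Buffer 50 mM Tris–HCl, 0.1 mM EDTA, 4 mM MgCl2, 10 μM pargyline, 0.1% ascorbate. Radioligand 1.5 nM [3H]-8-OH-DPAT. Nonspecific binding defined with 10 μM 5-HT. Incubated 1 h at room temperature, then filtered. Triplicates at 7–8 concentrations (10⁻¹¹–10⁻⁴ M). Ki by Cheng-Prusoff, means of ≥2 experiments.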

[4] = molecular target: 5-hydroxytryptamine receptor 2A (Homo sapiens, UniProt P28223); test: Binding affinity to 5-HT2A receptor (unknown origin) incubated for 1 hr by microbeta counting based displacement assay
5-hydroxytryptamine receptor 2A, sequence (P28223 whole entry): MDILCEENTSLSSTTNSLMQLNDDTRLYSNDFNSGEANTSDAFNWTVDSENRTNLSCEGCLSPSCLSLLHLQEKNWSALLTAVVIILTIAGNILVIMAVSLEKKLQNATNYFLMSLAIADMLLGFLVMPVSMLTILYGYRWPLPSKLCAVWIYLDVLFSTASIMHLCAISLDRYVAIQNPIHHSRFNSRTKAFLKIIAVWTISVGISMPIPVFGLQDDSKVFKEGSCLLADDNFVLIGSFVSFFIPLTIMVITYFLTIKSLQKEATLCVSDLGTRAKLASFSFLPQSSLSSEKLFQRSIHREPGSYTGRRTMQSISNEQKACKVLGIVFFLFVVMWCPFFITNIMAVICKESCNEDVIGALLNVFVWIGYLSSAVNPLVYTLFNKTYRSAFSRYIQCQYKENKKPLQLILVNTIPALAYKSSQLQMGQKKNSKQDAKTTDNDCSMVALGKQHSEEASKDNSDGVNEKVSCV

[5] = molecular target: T2, 5-hydroxytryptamine receptor 1A (Homo sapiens) (UniProt P08908); test: as §1; how it was run: as §2
T2 sequence (whole entry): T1 sequence (P08908 whole entry)

[6] = molecular target: 5-hydroxytryptamine receptor 7 (Homo sapiens) (UniProt P34969); test: Displacement of [3H]-5-CT from 5-HT7b receptor (unknown origin) incubated for 1 hr by microbeta counting method
5-hydroxytryptamine receptor 7 (Homo sapiens), sequence (P34969 whole entry): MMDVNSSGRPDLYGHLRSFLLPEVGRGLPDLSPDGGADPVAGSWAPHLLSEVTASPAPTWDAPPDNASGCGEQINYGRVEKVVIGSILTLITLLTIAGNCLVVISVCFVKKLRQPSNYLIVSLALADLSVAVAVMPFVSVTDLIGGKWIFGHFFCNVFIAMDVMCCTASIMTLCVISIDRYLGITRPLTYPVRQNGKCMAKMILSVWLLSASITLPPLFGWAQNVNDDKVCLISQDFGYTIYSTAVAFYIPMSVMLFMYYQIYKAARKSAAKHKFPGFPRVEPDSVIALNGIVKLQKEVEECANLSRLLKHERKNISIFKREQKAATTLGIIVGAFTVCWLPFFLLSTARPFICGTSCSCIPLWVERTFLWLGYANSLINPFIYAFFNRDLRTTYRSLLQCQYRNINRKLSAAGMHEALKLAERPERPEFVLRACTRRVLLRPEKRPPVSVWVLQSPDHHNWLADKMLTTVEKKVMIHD
How it was run: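 Membranes from thawed cell pellets, homogenized and centrifuged twice at 35 000 g (20 min, 4°C) with a 15 min 37°C incubation between spins. Buffer 50 mM Tris–HCl, 4 mM MgCl2, 10 μM pargyline, 0.1% ascorbate. Radioligand 0.6 nM [3H]-5-CT. Nonspecific binding defined with 10 μM 5-HT. Incubated 1 h at 37°C, ended by rapid filtration. Triplicates at 7–8 concentrations (10⁻¹¹–10⁻⁴ M). Ki by Cheng-Prusoff, means of ≥2 experiments.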

D(2) dopamine receptor = D(2) dopamine receptor (Homo sapiens, UniProt P14416); test: Displacement of [3H]-Raclopride from dopamine D2 receptor (unknown origin) incubated for 1 hr by microbeta counting method
D(2) dopamine receptor, sequence (P14416 whole entry): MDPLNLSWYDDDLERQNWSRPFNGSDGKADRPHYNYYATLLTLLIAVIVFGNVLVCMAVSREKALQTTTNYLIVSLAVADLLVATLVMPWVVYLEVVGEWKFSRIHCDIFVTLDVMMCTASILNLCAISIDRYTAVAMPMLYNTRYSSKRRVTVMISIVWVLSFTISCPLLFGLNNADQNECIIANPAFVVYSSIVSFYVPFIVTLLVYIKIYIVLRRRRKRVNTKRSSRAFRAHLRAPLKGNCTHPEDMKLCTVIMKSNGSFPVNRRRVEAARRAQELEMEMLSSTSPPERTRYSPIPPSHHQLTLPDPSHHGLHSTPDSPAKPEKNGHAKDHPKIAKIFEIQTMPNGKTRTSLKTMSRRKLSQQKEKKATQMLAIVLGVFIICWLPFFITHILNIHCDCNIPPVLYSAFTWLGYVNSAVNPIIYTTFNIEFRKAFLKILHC
How it was run: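 D2L receptor membranes from cell pellets, homogenized and spun twice at 35 000 g with a 15 min 37°C step between spins. Buffer 50 mM Tris–HCl, 1 mM EDTA, 4 mM MgCl2, 120 mM NaCl, 5 mM KCl, 1.5 mM CaCl2, 0.1% ascorbate. Radioligand [3H]-raclopride. Nonspecific binding defined with 1 μM (+)butaclamol. Incubated 1 h at 37°C, then filtered. Triplicates at 7–8 concentrations (10⁻¹¹–10⁻⁴ M). Ki by Cheng-Prusoff, means of ≥2 experiments.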

5-hydroxytryptamine receptor 6, sequence (P50406 whole entry): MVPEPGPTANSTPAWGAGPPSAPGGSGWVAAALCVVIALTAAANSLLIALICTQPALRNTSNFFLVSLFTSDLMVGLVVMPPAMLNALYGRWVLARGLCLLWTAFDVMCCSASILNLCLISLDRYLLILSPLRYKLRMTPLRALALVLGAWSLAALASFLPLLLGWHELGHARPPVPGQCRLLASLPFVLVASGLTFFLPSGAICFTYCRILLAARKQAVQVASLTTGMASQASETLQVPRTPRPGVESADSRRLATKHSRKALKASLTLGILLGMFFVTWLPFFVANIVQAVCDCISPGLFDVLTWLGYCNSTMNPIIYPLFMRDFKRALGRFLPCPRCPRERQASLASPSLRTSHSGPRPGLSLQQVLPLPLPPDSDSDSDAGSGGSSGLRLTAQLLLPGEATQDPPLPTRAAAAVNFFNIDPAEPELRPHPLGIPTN

| Ki [1] | pKa [2] | Structure (SMILES) | also measured |
| --- | --- | --- | --- |
| 403 nM | -0.4 | O=S(=O)(c1ccccc1)n1ccc2ccc(N3CCCCC3)cc21 | – |
| 1740 nM | 3.9 | O=S(=O)(c1ccccc1)n1ccc2c(N3CCN(CC(F)(F)F)CC3)cccc21 | – |
| 27 nM | 7.4 | CN1CCN(c2ccc3c(ccn3S(=O)(=O)c3ccccc3)c2)CC1 | – |
| 97 nM | -0.4 | CC(=O)N1CCN(c2ccc3ccn(S(=O)(=O)c4ccccc4)c3c2)CC1 | – |
| – | 7.3 | CN1CCN(c2cccc3c2ccn3S(=O)(=O)c2ccccc2)CC1 | Ki [3]: 164 nM; Ki [4]: 41 nM |
| 5250 nM | 3.4 | O=S(=O)(c1ccccc1)n1ccc2cc(N3CCN(CC(F)(F)F)CC3)ccc21 | – |
| 714 nM | 0.8 | CC(=O)N1CCN(c2cccc3c2ccn3S(=O)(=O)c2ccccc2)CC1 | – |
| 4850 nM | 0.9 | CC(=O)N1CCN(c2ccc3c(ccn3S(=O)(=O)c3ccccc3)c2)CC1 | – |
| 127 nM | – | COc1ccc2c(ccn2S(=O)(=O)c2ccccc2)c1 | – |
| 159 nM | – | O=S(=O)(c1ccccc1)n1ccc2ccccc21 | – |
| 9 nM | 8.2 | CN1CCN(c2ccc3ccn(S(=O)(=O)c4ccccc4)c3c2)CC1 | Ki [3]: 247 nM; Ki (D(2) dopamine receptor): 241 nM |
| 360 nM | 1.9 | O=S(=O)(c1ccccc1)n1ccc2cc(N3CCCCC3)ccc21 | – |
| 1200 nM | 3.6 | O=S(=O)(c1ccccc1)n1ccc2ccc(N3CCN(CC(F)(F)F)CC3)cc21 | – |
| 82 nM | 3.3 | CN(C)c1ccc2c(ccn2S(=O)(=O)c2ccccc2)c1 | – |
| – | 7.4 | CN1CCN(c2cn(S(=O)(=O)c3ccccc3)c3ccccc23)CC1 | – |

More lines, now with the values behind:

| Structure (SMILES) | Ki [1] | pKa [2] | also measured |
| --- | --- | --- | --- |
| CCCCS(=O)(=O)n1ccc2ccc(-c3ccncc3)cc21 | 1150 nM | – | – |
| O=S(=O)(c1ccccc1)n1cc(-c2ccncc2)c2ccccc21 | 124 nM | 5 | – |
| O=S(=O)(N1CCCCC1)n1ccc2ccc(-c3ccncc3)cc21 | 1660 nM | – | – |
| CN(C)c1cn(S(=O)(=O)c2ccccc2)c2ccccc12 | 474 nM | 4.2 | – |
| CN(C)c1cccc2c1ccn2Cc1ccccc1 | 2560 nM | – | – |
| CN(C)c1cccc2c1ccn2S(C)(=O)=O | 4720 nM | – | – |
| CS(=O)(=O)n1ccc2ccc(-c3ccncc3)cc21 | 4050 nM | – | – |
| O=S(=O)(c1ccccc1)n1ccc2ccc(-c3ccccc3)cc21 | 178 nM | – | – |
| O=S(=O)(c1ccccc1)n1ccc2c(O)cccc21 | 108 nM | – | – |
| CCCCS(=O)(=O)n1ccc2c(N(C)C)cccc21 | 49900 nM | – | – |
| O=S(=O)(c1ccccc1)n1ccc2cc(-c3ccccc3)ccc21 | 558 nM | – | – |
| O=S(=O)(C1CCCCC1)n1ccc2ccc(-c3ccncc3)cc21 | 2180 nM | – | – |
| c1ccc(Cn2ccc3ccc(-c4ccncc4)cc32)cc1 | 3260 nM | – | – |
| O=S(=O)(c1ccccc1)n1ccc2c(-c3ccncc3)cccc21 | 1510 nM | 4.9 | – |
| O=S(=O)(c1ccccc1)n1ccc2ccc(-c3ccncc3)cc21 | 38 nM | 4.9 | Activity [5]: inactive; Activity [4]: inactive; Activity [6]: inactive; Activity (D(2) dopamine receptor): inactive |
| CC(=O)N1CCN(c2cn(S(=O)(=O)c3ccccc3)c3ccccc23)CC1 | 97 nM | 0.6 | – |
| O=S(=O)(c1ccccc1)n1ccc2cc(-c3ccncc3)ccc21 | 409 nM | 4.5 | – |
| O=S(=O)(c1ccccc1)n1ccc2c(N3CCCCC3)cccc21 | 128 nM | 5.4 | – |
| CN(C)c1cccc2c1ccn2S(=O)(=O)N1CCCCC1 | 39100 nM | – | – |
| COc1cccc2c1ccn2S(=O)(=O)c1ccccc1 | 262 nM | – | – |
| O=S(=O)(c1ccccc1)n1ccc2c(-c3ccccc3)cccc21 | 162 nM | – | – |
| O=S(=O)(c1ccccc1)n1cc(N2CCN(CC(F)(F)F)CC2)c2ccccc21 | 2030 nM | 3.6 | – |
| CN(C)c1ccc2ccn(S(=O)(=O)c3ccccc3)c2c1 | 211 nM | -0.3 | – |
| CN(C)c1cccc2c1ccn2S(=O)(=O)c1ccccc1 | 65 nM | 5 | Activity [5]: inactive; Activity [4]: inactive; Activity [6]: inactive; Activity (D(2) dopamine receptor): inactive |
| CN(C)c1cccc2c1ccn2S(=O)(=O)C1CCCCC1 | 4890 nM | – | – |
| O=S(=O)(c1ccccc1)n1cc(-c2ccccc2)c2ccccc21 | 146 nM | – | – |
| O=S(=O)(c1ccccc1)n1cc(N2CCCCC2)c2ccccc21 | 219 nM | 4.5 | – |

Source: ChEMBL document CHEMBL4732129, “Rationally designed N-phenylsulfonylindoles as a tool for the analysis of the non-basic 5-HTR ligands binding mode” (Eur J Med Chem, 2021)
